Activity calls are given as the source filed them. The rule behind the calls is not given here.
How the values were obtained:
[1] = target: T1, Kinesin-like protein KIF11 (Homo sapiens, UniProt P52732); experiment: Inhibition of microtubule-stimulated Eg5 ATPase activity expressed in Escherichia coli after 12 hrs; format: functional
T1 sequence (P52732 whole entry): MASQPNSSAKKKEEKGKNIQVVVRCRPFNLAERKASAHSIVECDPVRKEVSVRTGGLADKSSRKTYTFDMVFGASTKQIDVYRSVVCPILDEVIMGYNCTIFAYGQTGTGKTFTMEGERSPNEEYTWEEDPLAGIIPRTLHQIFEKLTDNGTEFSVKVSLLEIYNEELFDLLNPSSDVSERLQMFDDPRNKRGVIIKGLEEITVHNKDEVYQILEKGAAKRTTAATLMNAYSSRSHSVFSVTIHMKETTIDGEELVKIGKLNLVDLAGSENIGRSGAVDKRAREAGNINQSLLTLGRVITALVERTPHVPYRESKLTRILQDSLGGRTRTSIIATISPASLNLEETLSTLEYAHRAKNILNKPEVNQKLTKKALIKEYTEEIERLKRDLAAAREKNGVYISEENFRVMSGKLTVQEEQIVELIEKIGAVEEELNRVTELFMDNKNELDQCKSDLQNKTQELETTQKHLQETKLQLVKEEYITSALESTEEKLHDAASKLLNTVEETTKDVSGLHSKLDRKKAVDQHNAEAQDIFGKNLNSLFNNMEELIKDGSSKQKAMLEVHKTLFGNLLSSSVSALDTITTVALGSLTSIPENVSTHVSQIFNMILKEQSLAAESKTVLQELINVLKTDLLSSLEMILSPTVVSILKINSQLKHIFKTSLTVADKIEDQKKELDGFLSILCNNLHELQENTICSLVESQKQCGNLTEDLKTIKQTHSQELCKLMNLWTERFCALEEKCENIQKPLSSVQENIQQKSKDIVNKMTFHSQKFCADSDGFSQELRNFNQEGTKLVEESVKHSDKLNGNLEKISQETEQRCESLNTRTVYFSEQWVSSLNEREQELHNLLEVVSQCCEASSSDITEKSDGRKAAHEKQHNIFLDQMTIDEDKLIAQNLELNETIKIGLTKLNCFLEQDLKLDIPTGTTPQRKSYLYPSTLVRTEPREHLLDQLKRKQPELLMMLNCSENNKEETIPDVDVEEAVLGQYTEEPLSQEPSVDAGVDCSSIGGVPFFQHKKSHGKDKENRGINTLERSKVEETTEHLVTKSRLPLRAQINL

[2] = target: T1, Kinesin-like protein KIF11; experiment: Inhibition of Eg5 ATPase activity expressed in Escherichia coli after 12 hrs
[3] = system: HeLa; experiment: Induction of monoastral spindles in HeLa cells at 100 uM after 7 hrs; format: functional, Homo sapiens
In short: (§1)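 Fixed 1% paraformaldehyde-PBS 37 °C 3 min, then methanol −20 °C 5 min; anti-β-tubulin plus FITC secondary, propidium iodide counterstain. Monoastral spindles counted as percentage of mitotic cells; <25% deemed not significant.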

[4] = system: HeLa; experiment: Induction of monoastral spindles in HeLa cells at 50 uM after 7 hrs; format: functional, Homo sapiens; in short: as §1
[5] = system: HeLa; experiment: Induction of monoastral spindles in HeLa cells after 7 hrs; format: functional, cell-based; details: Homo sapiens; in short: as §1
[6] = target: T1, Kinesin-like protein KIF11; experiment: Inhibition of Eg5 ATPase activity expressed in Escherichia coli after 12 hrs; format: functional
[7] = system: HeLa; experiment: Cell cycle arrest in human HeLa cells assessed as 4N DNA content at 100 uM after 24 hrs; format: functional
In short: (§2)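 HeLa cells exposed 24 h; two-dimensional flow cytometry with MPM-2 antibody (mitosis-specific phosphoepitopes, FITC-conjugated secondary) and propidium iodide for DNA content; 10,000 events per sample, aggregates gated out; 4N population and fraction MPM-2 positive scored.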

[8] = target: T2, Kinesin-like protein KIF11 (Homo sapiens) (UniProt P52732); experiment: Inhibition of Eg5 ATPase activity expressed in Escherichia coli at 500 uM after 12 hrs; format: functional
T2 sequence (whole entry): T1 sequence (P52732 whole entry)
In short: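 Basal (no microtubules) steady-state ATPase of Eg5 2–386 at 1.0 µM, pyruvate kinase/lactate dehydrogenase-coupled assay, room temperature, duplicate, 2.5% DMSO; top concentration 500 µM. Acetylated analogues alternatively preincubated (2 mM) 12 h at 37 °C in DMEM + 10% FBS before basal ATPase measurement.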

[9] = target: T2, Kinesin-like protein KIF11 (Homo sapiens); experiment: Inhibition of microtubule-stimulated Eg5 ATPase activity expressed in Escherichia coli at 500 uM after 12 hrs; format: functional
[10] = system: HeLa; experiment: Cell cycle arrest in human HeLa cells assessed as 4N DNA content at 25 uM after 24 hrs; format: functional; in short: as §2

Which results are given for `CCOC(=O)C1=C(C)NC(=S)NC1c1cccc(O)c1` (configuration not stated) [MONASTROL]?
IC50 [1]: 12.3 µM; IC50 [2]: 6.1 µM; Activity [3]: 94.4%; Activity [4]: 45.5%; IC50 [5]: 51.3 µM; IC50 [6]: 6.1 µM; Activity [7]: 48%

How did the Activity [8] turn out when `CCOC(=O)C1=C(C)N(CCOCCOCCO)C(=S)NC1c1cccc(O)c1` (configuration not stated) was run?
Its Activity is “inactive”.

And the Activity [9]?
Its Activity is “inactive”.

And the Activity [3]?
Its Activity is 13.6%.

What about the Activity [4] of the same molecule?
Its Activity is <25%.

Which results are given for `CC1=C(C(=O)OCCOCCO)C(c2cccc(O)c2)NC(=S)N1` (configuration not stated)?
IC50 [1]: 21 µM; Activity [3]: 50.5%; Activity [4]: <25%; IC50 [6]: 9.5 µM

For `CCOC(=O)C1=C(C)NC(=S)NC1c1cc(OC(C)=O)ccc1OC(C)=O` (configuration not stated), which Activity [8] is on record?
Its Activity is “inactive”.

And the Activity [9]?
Its Activity is “inactive”.

What about the Activity [4] of the same molecule?
Its Activity is 56.2%.

Which results are given for `CCNC(=O)C1=C(C)NC(=S)NC1c1cccc(O)c1` (configuration not stated)?
IC50 [1]: 82.3 µM; Activity [3]: 17.8%; Activity [4]: <25%; IC50 [6]: 23 µM

For `CC1=C(C(=O)NCCOCCOCCN)C(c2cccc(O)c2)NC(=S)N1` (configuration not stated), which IC50 [1] is on record?
Its IC50 is 18.3 µM.

What about the Activity [3] of the same molecule?
Its Activity is 15.8%.

What about the Activity [4] of the same molecule?
Its Activity is <25%.

What about the IC50 [6] of the same molecule?
The IC50 was 22 µM.

With `CC(=O)SCCOCCOC(=O)C1=C(C)NC(=S)NC1c1cccc(O)c1` (configuration not stated) as the molecule, how does the IC50 [1] read?
Its IC50 is 11.5 µM.

And the Activity [3]?
Its Activity is 32.5%.

What about the Activity [4] of the same molecule?
The Activity was <25%.

What about the IC50 [6] of the same molecule?
Its IC50 is 4.5 µM.

With `COC(=O)Nc1nc2cc(C(=O)c3cccs3)ccc2[nH]1` [NOCODAZOLE] as the molecule, how does the Activity [10] read?
The Activity was 82%.

Which results are given for `CC1=C(C(=O)c2ccco2)C(c2cccc(O)c2)NC(=S)N1` (configuration not stated)?
Activity [10]: 72%; IC50 [1]: 3 µM; Activity [4]: 96.8%; IC50 [5]: 9.2 µM; IC50 [6]: 1.5 µM; Activity [7]: 77%

For `CC1=C(C(=O)OCCOCCOCCOCCO)C(c2cccc(O)c2)NC(=S)N1` (configuration not stated), which IC50 [1] is on record?
The IC50 was 62.5 µM.

And the Activity [3]?
The Activity was 16.8%.

What about the Activity [4] of the same molecule?
Its Activity is <25%.

And the IC50 [6]?
The IC50 was 23 µM.

Which results are given for `CCOC(=O)C1=C(C)NC(=S)NC1c1cc(O)ccc1O` (configuration not stated)?
Activity [8]: inactive; Activity [9]: inactive; Activity ([4]; Homo sapiens): Active

Which results are given for `CCOC(=O)C1=C(C)NC(=S)NC1c1cccc(OC(C)=O)c1` (configuration not stated)?
IC50 [2]: 3.9 µM; Activity [8]: inactive; Activity [9]: inactive; Activity [3]: 89.6%; Activity [4]: 49.7%; IC50 [5]: 50 µM

With `CC1=C(C(=O)OCCOCCS)C(c2cccc(O)c2)NC(=S)N1` (configuration not stated) as the molecule, how does the IC50 [1] read?
Its IC50 is 5.5 µM.

What about the Activity [3] of the same molecule?
The Activity was 15.2%.

What about the Activity [4] of the same molecule?
Its Activity is <25%.

And the IC50 [6]?
The IC50 was 4 µM.

What does the source list for `CC1=C(C(=O)NCCOCCOCCN=[N+]=[N-])C(c2cccc(O)c2)NC(=S)N1` (configuration not stated)?
IC50 [1]: 69.1 µM; Activity [3]: 14.9%; Activity [4]: <25%; IC50 [6]: 39 µM

With `CC1=C(C(=O)O)C(c2cccc(O)c2)NC(=S)N1` (configuration not stated) as the molecule, how does the IC50 [1] read?
Its IC50 is 72.2 µM.

And the Activity [3]?
Its Activity is 15.5%.

And the Activity [4]?
The Activity was <25%.

And the IC50 [6]?
The IC50 was 32 µM.

Which Activity [8] does the source give for `CCOC(=O)C1=C(C)NC(=S)NC1c1cc(O)ccc1[N+](=O)[O-]` (configuration not stated) here?
The Activity was “inactive”.

What about the Activity [9] of the same molecule?
Its Activity is “inactive”.

And the Activity [4]?
Its Activity is <25%.

For `CC1=C(C(=O)OCCOCCOC(=O)C2=C(C)NC(=S)NC2c2cccc(O)c2)C(c2cccc(O)c2)NC(=S)N1` (configuration not stated), which IC50 [1] is on record?
The IC50 was 24 µM.

And the Activity [3]?
Its Activity is 11.4%.

And the Activity [4]?
The Activity was <25%.

And the IC50 [6]?
Its IC50 is 10 µM.

For `CCOC(=O)C1=C(C)NC(=S)N(C(C)=O)C1c1cccc(O)c1` (configuration not stated), which IC50 [2] is on record?
The IC50 was 3.8 µM.

And the Activity [8]?
The Activity was “inactive”.

What about the Activity [9] of the same molecule?
Its Activity is “inactive”.

What about the Activity [4] of the same molecule?
The Activity was 36.9%.

For `CCOC(=O)C1=C(C)NC(=S)NC1c1ccc(O)c(O)c1` (configuration not stated), which Activity [8] is on record?
The Activity was “inactive”.

What about the Activity [9] of the same molecule?
Its Activity is “inactive”.

And the Activity [4]?
The Activity was <25%.

`CCOC(=O)C1=C(C)NC(=[Se])NC1c1cccc(O)c1` (configuration not stated) was tested. Which IC50 [1] did it give?
Its IC50 is 23 µM.

What about the Activity [3] of the same molecule?
The Activity was 33.2%.

And the IC50 [6]?
The IC50 was 11.5 µM.

What does the source list for `CCOC(=O)C1=C(C)NC(=S)N(C(C)=O)C1c1cccc(OC(C)=O)c1` (configuration not stated)?
IC50 [2]: 5 µM; Activity [8]: inactive; Activity [9]: inactive; Activity [3]: 83.5%; Activity [4]: 39.3%; IC50 [5]: 62.5 µM

Which Activity [8] does the source give for `CCOC(=O)C1=C(C)N=C(SCc2ccccc2)NC1c1cccc(O)c1` (configuration not stated) here?
The Activity was “inactive”.

And the Activity [9]?
The Activity was “inactive”.

What about the Activity [3] of the same molecule?
Its Activity is <25%.

And the Activity [4]?
Its Activity is <25%.

`CCOC(=O)C1=C(C)NC(SCC)=NC1c1cccc(O)c1` (configuration not stated) was tested. Which Activity [8] did it give?
Its Activity is “inactive”.

What about the Activity [9] of the same molecule?
The Activity was “inactive”.

And the Activity [3]?
Its Activity is <25%.

And the Activity [4]?
Its Activity is <25%.

What does the source list for `CCOC(=O)C1=C(C)NC(=S)NC1c1ccc(OCCOCCOCCO)c(O)c1` (configuration not stated)?
Activity [8]: inactive; Activity [9]: inactive; Activity [3]: 10.3%; Activity [4]: <25%

From ChEMBL document CHEMBL1149635, “New chemical tools for investigating human mitotic kinesin Eg5” (Bioorg Med Chem, 2007)
